Experimental data published in ChEMBL document CHEMBL1148167, “Isolation of a dihydrobenzofuran lignan from South American dragon's blood (Croton spp.) as an inhibitor of cell proliferation” (J Nat Prod, 1993).
Active and inactive are the calls of the source. The rule behind the calls is not given here.

Experiments:
HUVEC [1] = assay: Effect on HUVEC cells proliferation assessed as [3H]thymidine incorporation at 0.4883 ug/ml after 90 hrs by liquid scintillation counting relative to negative control; format: functional, Homo sapiens
Procedure, shortened: (§1)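 HUVEC seeded at 10×10^3 cells/well in medium 199 with 20% human adult serum. After 6 h, washed, then given twofold sample dilutions in medium 199 with 2% human adult serum, 37°, 5% CO2, 90 h. Then 1 μCi [3H]thymidine/well for 6 h. TCA-fixed, DNA solubilized in SDS/NaOH at 60° for 2 h, scintillation counted. cpm/cell expressed as % of untreated control.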

HUVEC [2] = assay: Effect on HUVEC cells proliferation assessed as viable cells at 0.9766 ug/ml after 90 hrs relative to negative control; format: functional; conditions: Homo sapiens, read-out: Activity
Procedure, shortened: (§2)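 HUVEC seeded at 10×10^3 cells/well in 20% serum medium. After 6 h, washed and exposed to twofold sample dilutions (250 down to 0.49 μg/ml) in medium 199 with 2% human adult serum for 90 h plus a 6 h thymidine pulse. Cells counted under an inverted microscope after TCA fixation, as % of untreated control.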

HUVEC [3] = assay: Effect on HUVEC cells proliferation assessed as viable cells at 7.8125 ug/ml after 90 hrs relative to negative control; format: functional; conditions: Homo sapiens, read-out: Activity; procedure, shortened: as §2
HUVEC [4] = assay: Effect on HUVEC cells proliferation assessed as viable cells at 15.625 ug/ml after 90 hrs relative to negative control; format: functional; conditions: Homo sapiens, read-out: Activity; procedure, shortened: as §2
HUVEC [5] = assay: Effect on HUVEC cells proliferation assessed as [3H]thymidine incorporation at 1.9531 ug/ml after 90 hrs by liquid scintillation counting relative to negative control; format: functional, Homo sapiens; procedure, shortened: as §1
HUVEC [6] = assay: Effect on HUVEC cells proliferation assessed as inhibition of [3H]thymidine incorporation at 125 ug/ml after 90 hrs by liquid scintillation counting; format: functional; conditions: Homo sapiens
Procedure, shortened: (§3)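 HUVEC seeded at 10×10^3 cells/well, washed after 6 h, then exposed 90 h to twofold dilutions in medium 199 with 2% human adult serum. Pulsed 6 h with 1 μCi [3H]thymidine, TCA-fixed, lysed in 0.1% SDS/0.2 N NaOH, scintillation counted. Incorporation per cell (cpm/cells counted) relative to untreated control gave % inhibition.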

HUVEC [7] = assay: Effect on HUVEC cells proliferation assessed as inhibition of [3H]thymidine incorporation at 0.9766 ug/ml after 90 hrs by liquid scintillation counting; format: functional; conditions: Homo sapiens; procedure, shortened: as §3
HUVEC [8] = assay: Effect on HUVEC cells proliferation assessed as [3H]thymidine incorporation at 62.5 ug/ml after 90 hrs by liquid scintillation counting relative to negative control; format: functional, Homo sapiens; procedure, shortened: as §1
HUVEC [9] = assay: Effect on HUVEC cells proliferation assessed as viable cells at 250 ug/ml after 90 hrs relative to negative control; format: functional; conditions: Homo sapiens, read-out: Activity; procedure, shortened: as §2
HUVEC [10] = assay: Effect on HUVEC cells proliferation assessed as [3H]thymidine incorporation at 7.8125 ug/ml after 90 hrs by liquid scintillation counting relative to negative control; format: functional, Homo sapiens; procedure, shortened: as §1
HUVEC [11] = assay: Effect on HUVEC cells proliferation assessed as viable cells at 1.9531 ug/ml after 90 hrs relative to negative control; format: functional; conditions: Homo sapiens, read-out: Activity; procedure, shortened: as §2
HUVEC [12] = assay: Effect on HUVEC cells proliferation assessed as viable cells at 31.25 ug/ml after 90 hrs relative to negative control; format: functional; conditions: Homo sapiens, read-out: Activity; procedure, shortened: as §2
HUVEC [13] = assay: Effect on HUVEC cells proliferation assessed as viable cells at 0.4883 ug/ml after 90 hrs relative to negative control; format: functional; conditions: Homo sapiens, read-out: Activity; procedure, shortened: as §2
HUVEC [14] = assay: Effect on HUVEC cells proliferation assessed as inhibition of [3H]thymidine incorporation at 3.9062 ug/ml after 90 hrs by liquid scintillation counting; format: functional; conditions: Homo sapiens; procedure, shortened: as §3
HUVEC [15] = assay: Effect on HUVEC cells proliferation assessed as [3H]thymidine incorporation at 31.25 ug/ml after 90 hrs by liquid scintillation counting relative to negative control; format: functional, Homo sapiens; procedure, shortened: as §1
HUVEC [16] = assay: Effect on HUVEC cells proliferation assessed as [3H]thymidine incorporation at 3.9062 ug/ml after 90 hrs by liquid scintillation counting relative to negative control; format: functional, Homo sapiens; procedure, shortened: as §1
HUVEC [17] = assay: Induction of HUVEC cell proliferation at 2.5 ug/ml after 6 days; format: functional, cell-based; conditions: Homo sapiens
Procedure, shortened: (§4)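 HUVEC (passage 2–4) seeded at 4×10^3 cells/well in medium 199 with 20% human adult serum; after 8 h washed twice, then exposed to medium 199 with 5% human adult serum ± sample. Samples were 0.5% stocks in 33% PEG 400, diluted into the medium. Growth was scored microscopically every other day for 6 days against 5% serum (negative) and 30% serum (positive) controls.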

HUVEC [18] = assay: Effect on HUVEC cells proliferation assessed as inhibition of [3H]thymidine incorporation at 15.625 ug/ml after 90 hrs by liquid scintillation counting; format: functional; conditions: Homo sapiens; procedure, shortened: as §3
HUVEC [19] = assay: Effect on HUVEC cells proliferation assessed as viable cells at 62.5 ug/ml after 90 hrs relative to negative control; format: functional; conditions: Homo sapiens, read-out: Activity; procedure, shortened: as §2
HUVEC [20] = assay: Effect on HUVEC cells proliferation assessed as viable cells at 3.9062 ug/ml after 90 hrs relative to negative control; format: functional; conditions: Homo sapiens, read-out: Activity; procedure, shortened: as §2
HUVEC [21] = assay: Effect on HUVEC cells proliferation assessed as viable cells at 125 ug/ml after 90 hrs relative to negative control; format: functional; conditions: Homo sapiens, read-out: Activity; procedure, shortened: as §2
HUVEC [22] = assay: Cytotoxicity against HUVEC cell at 250 ug/ml after 6 days; format: cell-based; conditions: human, 144 h; procedure, shortened: as §4
HUVEC [23] = assay: Effect on HUVEC cells proliferation assessed as inhibition of [3H]thymidine incorporation at 1.9531 ug/ml after 90 hrs by liquid scintillation counting; format: functional; conditions: Homo sapiens; procedure, shortened: as §3
HUVEC [24] = assay: Effect on HUVEC cells proliferation assessed as inhibition of [3H]thymidine incorporation at 31.25 ug/ml after 90 hrs by liquid scintillation counting; format: functional; conditions: Homo sapiens; procedure, shortened: as §3
HUVEC [25] = assay: Effect on HUVEC cells proliferation assessed as inhibition of [3H]thymidine incorporation at 7.8125 ug/ml after 90 hrs by liquid scintillation counting; format: functional; conditions: Homo sapiens; procedure, shortened: as §3
HUVEC [26] = assay: Effect on HUVEC cells proliferation assessed as [3H]thymidine incorporation at 15.625 ug/ml after 90 hrs by liquid scintillation counting relative to negative control; format: functional, Homo sapiens; procedure, shortened: as §1
HUVEC [27] = assay: Effect on HUVEC cells proliferation assessed as [3H]thymidine incorporation at 125 ug/ml after 90 hrs by liquid scintillation counting relative to negative control; format: functional, Homo sapiens; procedure, shortened: as §1
HUVEC [28] = assay: Effect on HUVEC cells proliferation assessed as inhibition of [3H]thymidine incorporation at 0.4883 ug/ml after 90 hrs by liquid scintillation counting; format: functional; conditions: Homo sapiens; procedure, shortened: as §3
HUVEC [29] = assay: Effect on HUVEC cells proliferation assessed as [3H]thymidine incorporation at 0.9766 ug/ml after 90 hrs by liquid scintillation counting relative to negative control; format: functional, Homo sapiens; procedure, shortened: as §1
HUVEC [30] = assay: Effect on HUVEC cells proliferation assessed as inhibition of [3H]thymidine incorporation at 62.5 ug/ml after 90 hrs by liquid scintillation counting; format: functional; conditions: Homo sapiens; procedure, shortened: as §3
HUVEC [31] = assay: Induction of HUVEC cell proliferation at 50 ug/ml after 6 days; format: functional, cell-based; conditions: Homo sapiens; procedure, shortened: as §4
HUVEC [32] = assay: Cytotoxicity against HUVEC cell at 5 ug/ml after 6 days; format: cell-based; conditions: human, 144 h
Procedure, shortened: (§5)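 HUVEC (passages 2–4) seeded at 4×10^3 cells/well in medium 199 with 20% human adult serum, washed after 8 h, then given medium 199 with 5% human adult serum ± sample (from 0.5% stocks in PEG 400 33%). Growth was scored microscopically every other day for 6 days against 5% serum (negative) and 30% serum (positive) controls, with toxicity graded.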

HUVEC [33] = assay: Induction of HUVEC cell proliferation at 0.25 ug/ml after 6 days; format: functional, cell-based; conditions: Homo sapiens; procedure, shortened: as §4
HUVEC [34] = assay: Cytotoxicity against HUVEC cell at 2.5 ug/ml after 6 days; format: cell-based; conditions: human, 144 h; procedure, shortened: as §5
HUVEC [35] = assay: Cytotoxicity against HUVEC cell at 25 ug/ml after 6 days; format: cell-based; conditions: human, 144 h; procedure, shortened: as §5

Structure (SMILES): COc1ccc([C@H]2Oc3c(OC)cc(CCCO)cc3[C@@H]2CO)cc1OC
- Activity (HUVEC [1]): 101%
- viability at 0.9766 µg/mL (HUVEC [2]): 108%
- viability at 7.8125 µg/mL (HUVEC [3]): 123%
- viability at 15.625 µg/mL (HUVEC [4]): 169%
- Activity (HUVEC [5]): 52%
- inhibition at 125 µg/mL (HUVEC [6]): 97%
- inhibition at 0.9766 µg/mL (HUVEC [7]): 32%
- Activity (HUVEC [8]): 2%
- viability at 250 µg/mL (HUVEC [9]): 0%
- Activity (HUVEC [10]): 21%
- viability at 1.9531 µg/mL (HUVEC [11]): 123%
- viability at 31.25 µg/mL (HUVEC [12]): 185%
- viability at 0.4883 µg/mL (HUVEC [13]): 108%
- inhibition at 3.9062 µg/mL (HUVEC [14]): 71%
- Activity (HUVEC [15]): 7%
- Activity (HUVEC [16]): 29%
- Activity (HUVEC [17]): inactive
- inhibition at 15.625 µg/mL (HUVEC [18]): 87%
- viability at 62.5 µg/mL (HUVEC [19]): 231%
- viability at 3.9062 µg/mL (HUVEC [20]): 123%
- viability at 125 µg/mL (HUVEC [21]): 46%
- Activity (HUVEC [22]): Toxic
- inhibition at 1.9531 µg/mL (HUVEC [23]): 48%
- inhibition at 31.25 µg/mL (HUVEC [24]): 93%
- inhibition at 7.8125 µg/mL (HUVEC [25]): 79%
- Activity (HUVEC [26]): 13%
- Activity (HUVEC [27]): 3%
- inhibition at 0.4883 µg/mL (HUVEC [28]): -1%
- Activity (HUVEC [29]): 68%
- inhibition at 62.5 µg/mL (HUVEC [30]): 98%

Structure (SMILES): COc1ccc([C@H]2Oc3c(O)cc(CCCO)cc3[C@@H]2CO)cc1OC
- Activity (HUVEC [31]): inactive
- Activity (HUVEC [22]): Toxic

Structure (SMILES): COc1ccc2c(=O)oc3c(OC)cc(CCN(C)C)c4c(=O)oc1c2c34 [TASPINE]
- Activity (HUVEC [32]): Toxic
- Activity (HUVEC [33]): inactive
- Activity (HUVEC [34]): Toxic
- Activity (HUVEC [35]): Toxic
